Measured values from different studies.
Each line is one published result; the experiments were not run side by side.
Target: Focal adhesion kinase 1 (PTK2, Homo sapiens, UniProt Q05397)

CC1=C(C#N)C(c2ccc3c(c2)c(NC(=O)c2ccccc2C)nn3C)C(C#N)=C(C)N1
remaining binding (cell-free assay, competition with immobilised ligand; 1 µM): 94%

O=C1Nc2ccc(Cl)cc2C1=Cc1cc(Cl)c(O)c(Cl)c1
remaining signal (cell-free assay; 0.5 µM): 91.5%

O=C(CSc1nc2nccnc2c(=O)n1CCc1ccccc1)Nc1nccs1
inhibition (enzyme activity, inhibitor; 10 µM): 6%

CC(=O)N1CCC(c2ccc(C(=O)NC(=N)N)cc2C(F)(F)F)CC1
remaining binding (cell-free assay, competition with immobilised ligand; 1 µM): 100%

C=CC(=O)Nc1cc(Nc2nccc(Nc3cc(Cl)c(F)cc3C(C)(C)O)n2)c(OC)cc1N1CC[C@@H](N(C)C)C1
inhibition (enzyme activity, inhibitor; 1 µM): 74%

CCOC(=O)c1cc2cc(-c3cc(C(=O)NCc4ccc(C(=O)O)cc4)nn3C)ccc2[nH]1
remaining binding (cell-free assay, competition with immobilised ligand; 0.1 µM): 94%

Cc1ccc(NC(=O)c2ccc(CN3CCN(C)CC3)cc2)cc1Nc1nccc(-c2cncc(-c3oncc3C)c2)n1
remaining activity (enzyme activity, inhibitor; 0.5 µM): ≤ 50%

CCN(CC)c1ccc(C2=NNC(=O)CC2C)cc1[N+](=O)[O-] (centres unmarked)
remaining activity (enzyme activity, inhibitor; 10 µM): 96%

O=c1nc(-c2ccccn2)sc2ccccc12
remaining binding (binding, competition with immobilised ligand; 1 µM): 90%

CCCS(=O)(=O)Nc1ccc(F)c(C(=O)c2c[nH]c3ncc(-c4ccc(Cl)cc4)cc23)c1F
inhibition (enzyme activity, inhibitor; 1 µM): < 10%

COc1cc(Cl)c(C(=O)N[C@@H](CN[C@H]2CC[C@@H](N)CC2)Cc2ccc(C#N)cc2)cc1-c1ccc(CN[C@H](C)c2ccc(C)cc2)o1
remaining activity (enzyme activity, inhibitor; 1 µM): 100%

N#CCCc1ccc2c(c1)-c1[nH]c3ccc([N+](=O)[O-])cc3c1CC(=O)N2
remaining signal (cell-free assay; 0.5 µM): 82.2%

c1nc2c(Nc3ccc4c(c3)OCCO4)nc(Nc3ccc4c(c3)OCCO4)nc2[nH]1
activity vs control (enzyme activity, inhibitor; 10 µM): 58%

Cc1[nH]c(/C=C2\C(=O)Nc3ccc(F)cc32)c(C)c1C(=O)N[C@H]1CCN(C(=O)N(C)C)C1
remaining activity (enzyme activity, inhibitor; 0.1 µM): 88%

CC(C)(O)[C@H]1CC[C@H](Nc2ccc3ncc(-c4cccc(C(F)(F)F)c4)n3n2)CC1
remaining activity (enzyme activity, inhibitor; 1 µM): 83.5%

Cc1cnn2ncc(-c3ccnc(N(C)C)n3)c2c1
remaining signal (cell-free assay; 1 µM): 92%

O=C(Nc1cnn(-c2csc(C(=O)NC3COC3)c2)c1)Nc1c(F)cccc1Cl
remaining activity (enzyme activity, inhibitor; 5 µM): 89%

CSc1cccnc1N1CCN(Cc2nc3ccccc3[nH]2)CC1
remaining binding (cell-free assay, competition with immobilised ligand; 1 µM): 100%

COc1cc(-c2cc(-c3ccc(N4CCNCC4)cc3)cnc2C)cc(OC)c1OC
inhibition (enzyme activity, inhibitor; 0.1 µM): 26%

O=S(=O)(NC1CCC(c2cc(F)ccc2F)(S(=O)(=O)c2ccc(Cl)cc2)CC1)C(F)(F)F (centres unmarked)
remaining binding (cell-free assay, competition with immobilised ligand; 1 µM): 90%

CCCOc1ccc(OC)c(F)c1C(=O)c1ccc(C(=O)N[C@@H]2CNC[C@H]2NC(=O)c2ccc3[nH]ncc3c2)cc1
remaining activity (enzyme activity, inhibitor; 10 µM): 103%

O=C(Nc1cnn(-c2csc(C(=O)NC3COC3)c2)c1)Nc1ccccc1Cl
remaining activity (enzyme activity, inhibitor; 5 µM): 95.7%

CNCc1ccccc1-c1csc([C@@H](C)Nc2nc(C)nc3cc(OC)c(OC)cc23)c1
remaining binding (cell-free assay, competition with immobilised ligand; 1 µM): 86%

CC(C)(C)c1nc(-c2cccc(NS(=O)(=O)c3c(F)cccc3F)c2F)c(-c2ccnc(N)n2)s1
remaining activity (enzyme activity, inhibitor, radiometric; 1 µM): 89%

F[C@@H]1CCN(c2nccc(-c3cnn4ncccc34)n2)C1
remaining signal (cell-free assay; 1 µM): 100%

Cc1ccc(Nc2nccc(N(C)c3ccc4c(C)n(C)nc4c3)n2)cc1S(N)(=O)=O
inhibition (enzyme activity, inhibitor; 10 µM): 73%

Cc1nccc(COC(=O)N2C[C@@H]3[C@@H](CNC(=O)c4ccc5[nH]nnc5c4)[C@@H]3C2)n1
remaining binding (cell-free assay, competition with immobilised ligand; 1 µM): 100%

Oc1cccc(-c2nc(N3CCOCC3)c3oc4ncccc4c3n2)c1
remaining signal (cell-free assay; 0.5 µM): 93.5%

COc1cc2ncnc(Nc3ccc(Oc4ccccc4)c(C)c3C)c2cc1OC
inhibition (enzyme activity, inhibitor; 1 µM): -1%
